Calls of active or inactive are those of the source. No cut-off for these calls is given here.
Tests used:
[1] = tested on: RAW264.7; test: Decrease in PMA-induced COX-2 mRNA expression in mouse RAW264.7 cells at 5 to 15 uM after 24 hrs by PCR analysis; assay type: functional, cell-based
Method in brief: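 RAW 264.7 monolayers stimulated with PMA and co-incubated with compound (0–15 μM) for 24 h. Total RNA isolated; equal RNA amounts reverse-transcribed to cDNA. COX-2 fragments amplified by PCR: 94 C 3 min, then 35 cycles of 94 C 30 s, 56 C 1 min, 78 C 30 s. GAPDH served as reference.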

[2] = tested on: Caco-2; test: Cytotoxicity against human Caco2 cells assessed as decrease in cell viability at 5 to 30 uM after 24 hrs by trypan blue exclusion assay; assay type: functional, cell-based
Method in brief: (§1)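 Caco-2 cells kept in MEM with 10% heat-inactivated FBS, penicillin G and streptomycin at 37 C, 5% CO2. Compounds given from a 5 mg/mL DMSO stock; exponentially growing cells seeded in complete medium with compound for 24 h. Floating and adherent cells pooled, mixed with 0.4% trypan blue, and stained/unstained cells counted by hemacytometer. Each experiment run three times.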

[3] = tested on: Caco-2; test: Decrease in PMA-induced COX-2 mRNA expression in human Caco2 cells at 10 to 15 uM after 24 hrs by PCR analysis; assay type: functional, cell-based
[4] = tested on: Caco-2; test: Cytotoxicity against human Caco2 cells assessed as decrease in cell viability at 20 uM after 24 hrs by trypan blue exclusion assay; assay type: functional; method in brief: as §1
[5] = tested on: Caco-2; test: Cytotoxicity against human Caco2 cells assessed as decrease in cell viability at 15 uM after 24 hrs by trypan blue exclusion assay; assay type: functional; method in brief: as §1
[6] = tested on: Caco-2; test: Cytotoxicity against human Caco2 cells assessed as decrease in cell viability at 30 uM after 24 hrs by trypan blue exclusion assay; assay type: functional; method in brief: as §1
[7] = tested on: Caco-2; test: Decrease in PMA-induced COX-2 mRNA expression in human Caco2 cells at 5 to 15 uM after 24 hrs by PCR analysis; assay type: functional, cell-based

| SMILES | Activity [1] | Activity [2] | Activity [3] | Activity [4] [%] | Activity [5] [%] | Activity [6] [%] | Activity [7] |
| --- | --- | --- | --- | --- | --- | --- | --- |
| CCCCCC(=O)O[C@@H]1C[C@H](O)[C@@]2(C)C=C[C@@H](OC(C)=O)[C@@](C)(O)[C@@H]2[C@H](OC(C)=O)[C@]23O[C@@]2(C)C(=O)O[C@H]3/C=C\1C [BRIALALEPOLIDE B] | Active | Dose-dependent effect | Active | 50 |  |  |  |
| CCCCCCCC(=O)O[C@@H]1C[C@H](O)[C@@]2(C)C=C[C@@H](OC(C)=O)[C@@](C)(O)[C@@H]2[C@H](OC(C)=O)[C@]23O[C@@]2(C)C(=O)O[C@H]3/C=C\1C [BRIALALEPOLIDE C] | Active | Dose-dependent effect | Active |  | 50 | 75 |  |
| CC(=O)O[C@@H]1C[C@H](O)[C@@]2(C)C=C[C@@H](OC(C)=O)[C@@](C)(O)[C@@H]2[C@H](OC(C)=O)[C@]23O[C@@]2(C)C(=O)O[C@H]3/C=C\1C [BRIALALEPOLIDE A] | inactive | Dose-dependent effect |  |  |  | 50 | inactive |
